Test results taken from ChEMBL document CHEMBL4513216, “Probing the Open Global Health Chemical Diversity Library for Multistage-Active Starting Points for Next-Generation Antimalarials” (ACS Infect Dis, 2020).

test: Toxicity liver stage against HepG2, at 10uM; type: cell-based; set-up: test concentration 10 uM, cell line HepG2-A16-CD81EGFP; settings: human, HepG2-A16-CD81EGFP cells; read-out: INHIBITION
Summary of the method: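 Uninfected HepG2-A16-CD81EGFP cells, 3 × 10^3 per well, 1536-well, plated on prespotted compound at 10 μM final, parasite-free screening media added to match infected plates; puromycin 10 μM positive, DMSO 0.5% negative; run in parallel with 48 h PbLuc assay at 37 °C, 5% CO2; viability by CellTiter-Glo luminescence, normalized to controls.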

| SMILES | cytotoxicity at 10 µM [%] |
| --- | --- |
| Cc1ccc2c(c1)Oc1ncccc1C(=O)N2 | 5.15 |
| CN1C[C@@H](NC(=O)c2ccccc2)C[C@H]1c1nc(-c2cnccn2)no1 | 9.68 |
| Cc1cc(C)n(Cc2ccc(-c3noc(C(=O)NCCO)n3)cc2)n1 | -9.45 |
| O=C(NCCc1c[nH]c2ccccc12)C1(n2cnnn2)CCCCC1 | -0.321 |
| CCOC(=O)NCc1nn(CCN2CCCC2)c(=O)c2ccccc12 | 9.66 |
| COc1ccc(OC)c(S(=O)(=O)NCC2(OC)CCSC2)c1 (stereo not drawn) | -12.8 |
| C1CN(CC2CCOCC2)Cc2c(CN3CCOCC3)nnn2C1 | -143 |
| NC1CCN(c2nccn3c(=O)[nH]nc23)CC1 | 3.65 |
| O=C(CCn1cc(Cl)cn1)Nc1ncccn1 | -5.32 |
| CSc1[nH]nc(NC(=O)c2ccncc2)c1C#N | 10.6 |
| Cc1c2ncn(CC(=O)NC(C)C)c(=O)c2nn1C | -5.26 |
| O=C(NCc1ccco1)c1[nH]nc2c1CS(=O)(=O)CC2 | 14.8 |
| CC(Nc1ncnc2c1NC(=O)CN2)c1ccc2c(c1)OCO2 (stereo not drawn) | 8.19 |
| Cc1cc(C)nc(NC(=O)C(C)Oc2ccc3c(c2)OCO3)n1 (stereo not drawn) | -9.9 |
| Cc1cc(=O)n(CC(=O)NCCC(C)C)c(-c2cccc(Cl)c2)n1 | -2.32 |
| CC(=O)N1CCC(C(=O)N2CCC2c2nc(-c3ccc(C)s3)no2)CC1 (stereo not drawn) | 3.15 |
| O=C(c1cncs1)N1CCC(c2cnccn2)CC1 | -23.2 |
| O=C(O)c1ccccc1-c1ccc(CN2CCCC(O)C2)cc1 (stereo not drawn) | -9.16 |
| CC(C)C(=O)N1CCCC(c2ncncc2-c2ccncc2)C1 (stereo not drawn) | -6.62 |
| CS(=O)(=O)N1CC2(CCN(CC3CCCCC3)C2)Cc2ccccc21 (stereo not drawn) | 23.3 |
| O=C(c1cscn1)N1CCC2(COc3ncccc3S(=O)(=O)N2)C1 (stereo not drawn) | 7.22 |
| O=C(CCOc1ccc(Cl)cc1)NCCCn1cccn1 | -12.1 |
| CN1CCC(O)(CNCc2ccc(F)c(C(F)(F)F)c2)CC1 | 3.08 |

| SMILES | cytotoxicity at 10 µM [%] |
| --- | --- |
| COc1ccccc1C(N)CC(C)C (stereo not drawn) | 6 |
| CN(C)CCCNC(=O)c1ccnc(OCc2ccccc2)c1 | -11.5 |
| CCn1ccnc1CN1CCC(N(Cc2ncc(C)o2)C(C)=O)C1 (stereo not drawn) | 11.5 |
| CCOCC(O)CN1CCN(C(=O)c2ccncc2)CC1 (stereo not drawn) | 10 |
| Cc1ccc(C(=O)NCC2(O)CCOCC2)cc1F | 6.79 |
| Cc1cc(C(=O)Nc2ccnc(OC3CCOC3)c2)c(C)o1 (stereo not drawn) | 6.66 |
| CCCn1nc(C(=O)N(C)Cc2cnn(C)c2)ccc1=O | -143 |
| CCOc1ccc(C2CCCN2Cc2nnnn2C2CC2)cc1 (stereo not drawn) | 6.26 |
| Cc1ncsc1CNc1cccc(OCCN2CCCC2)c1 | -3.35 |
| O=C(NCCSCc1ccc(Br)s1)C1CCCN(c2cnccn2)C1 (stereo not drawn) | 5.34 |
| CC(C)(O)CSCCNC(=O)c1cc(F)ccc1F | -4.11 |
| O=C(C1CCCN(Cc2ccccc2)C1)N1CCc2sccc2C1 (stereo not drawn) | 2.41 |
| CNC(=O)NC(=O)CN1CCCN(CC(F)(F)F)CC1 | -2.37 |
| FC(F)CN1CCC(NCc2ccc(-n3cccn3)nc2)CC1 | 10.6 |
| Cc1ncsc1CNC(=O)N1CCN(Cc2ccccc2)C[C@H]1C | -125 |
| Cc1cc(OCc2cccc(F)c2)ccc1NC(=O)C(C)NC(N)=O (stereo not drawn) | -1.47 |
| CC(C)n1cnnc1C1CCCN(S(=O)(=O)CCCC#N)C1 (stereo not drawn) | -3.46 |
| NC(=O)CNC(=O)c1ccc(CNCc2ccc(Cl)cc2Cl)cc1 | -41.5 |
| O=C(CCOc1ccccc1F)N1CCOCC1 | -4.4 |
| CC(C)(CCS(C)(=O)=O)CNc1ccc2ccc(F)cc2n1 | -6.01 |
| Cc1csc(NC(=O)CN(C)CC2CCCN2c2cccnn2)n1 (stereo not drawn) | -5.82 |
| CC(c1ccc(Cl)cc1)N1CCN(CCS(C)(=O)=O)CC1 (stereo not drawn) | -20.3 |
| CCc1nc(CC(=O)NCC(Cc2ccc(F)cc2)C(N)=O)cs1 (stereo not drawn) | -0.86 |

| SMILES | cytotoxicity at 10 µM [%] |
| --- | --- |
| CCc1cnc(CN(C(C)=O)C2CCN(CCS(C)(=O)=O)C2)o1 (stereo not drawn) | -17.8 |
| Cc1nc(C)n(CC2CCCCN2CC(=O)Nc2cccnc2)n1 (stereo not drawn) | -12.4 |
| COCC(=O)N1CCc2nc(NC(C)C)nc(NC(C)C)c2CC1 | -104 |
| Cc1ccc(CNC(=O)c2nc3c(n2C)CCN(c2ncccn2)C3)o1 | -119 |
| COCC1CN(C(=O)c2ccnnc2)Cc2c1cnn2C (stereo not drawn) | -3.09 |
| CCc1cc(NCCNC(C)=O)nc(N2CCCC2)n1 | -6.77 |
| CN(Cc1cc(C2CC2)on1)C(=O)C(c1cccnc1)N1CCCC1 (stereo not drawn) | -41.6 |
| COCc1noc(-c2ccc(N3CCCCC3COC)nc2)n1 (stereo not drawn) | 1.69 |
| O=C(N[C@@H]1c2ccccc2C[C@@H]1O)C1CCN(Cc2ccco2)CC1 | -0.647 |
| CC(C)(C)c1oc(C(N)=O)cc1CN1CCCCC1CN1CCOCC1 (stereo not drawn) | -11.2 |
| COCCCNc1ncnc2c1CCN(C(=O)CC1C=CCC1)CC2 (stereo not drawn) | 5.97 |
| CN1CCc2[nH]nc(C(=O)N3CCC4(CN(C)C(=O)O4)C3)c2C1 (stereo not drawn) | -46.4 |
| Cc1nccn1CCC1CCN(c2ncccn2)CC1 | -3 |
| Cc1csc2ncnc(N3CCCC(Cn4cc(C(C)(C)O)nn4)C3)c12 (stereo not drawn) | 2.74 |
| FC(F)(F)c1ccc(-n2ccnc2-c2cc3n(n2)CCNC3)cn1 | -4.65 |
| Cn1ncnc1-c1ccnc(N2CCC(C(O)c3cccs3)CC2)n1 (stereo not drawn) | -39.2 |
| Cc1cc(C)c(C(=O)N2CCC3(CCCN(CC(C)(C)C)C3)C2)[nH]1 (stereo not drawn) | -3.73 |
| COCCN1CCC(CN(C)c2nc3c(s2)c(C)nn3C)C1 (stereo not drawn) | -4.36 |
| CCc1cnc(N)nc1N1CCN(C(C)=O)CC1 | -51.7 |
| CC(C)CN1CCc2[nH]cnc2C12CCN(C(=O)c1cc[nH]n1)CC2 | 0.363 |
| COCc1cc(N2CCN(Cc3ccncc3)CC2)n2nccc2n1 | -6.32 |
| O=C(O)C1(Oc2ccccc2)CCN(c2ccncc2)CC1 | -3.99 |
| Cc1oc(-c2ccc(F)cc2F)nc1CN1C[C@@H](C)O[C@@H](C)C1 | -39.9 |

| SMILES | cytotoxicity at 10 µM [%] |
| --- | --- |
| Cc1cnccc1CN(C)C1CCN(c2ncnc3[nH]cnc23)CC1 | -42.9 |
| Cn1ccnc1C1CCCN(C(=O)c2cc(F)cc(F)c2)C1 (stereo not drawn) | 18.4 |
| c1ccc(-c2cccc(-c3ccn(CCN4CCCCC4)n3)c2)nc1 | -4.73 |
| CCC[C@H]1CN(c2nccc(NCC)n2)C[C@@H]1NS(=O)(=O)N(C)C | -144 |
| Cc1nn(CCNC(C)Cn2cncn2)c(C)c1Cl (stereo not drawn) | 13.4 |
| Cc1c(F)cccc1CN1CCn2nc(CNC(=O)N(C)C)cc2C1 | -19.4 |
| Cc1c(CN2CCOCC2)c(O)n(CCO)c(=O)c1C#N | -2.78 |
| CCc1nc(C)cn1C(=O)Nc1ccccc1 | 2.52 |
| CC(C)C(=O)N1CCN(Cc2cc(-c3ccncc3)nn2C)CC1 | 0.59 |
| CCN1CCN(c2ncc(-c3cc(C)no3)c(-c3ccoc3C)n2)CC1 | 1.16 |
| CC(C)Cc1cc(NC(=O)c2ccncc2)n(C)n1 | -0.502 |
| CC(C)c1nccn1C1CCCN(C(=O)c2cc(C3CC3)on2)C1 (stereo not drawn) | -7.37 |
| CC(C)c1n[nH]c(C2CN(C(=O)c3cnccn3)CCO2)n1 (stereo not drawn) | 2.16 |
| CCc1nc(C(=O)N2CCCC2)nn1-c1c(Cl)cccc1Cl | -2.04 |
| CCOc1cc(C(=O)N2CCCC(c3nc(C)c(C)s3)C2)ccn1 (stereo not drawn) | -3.92 |
| O=C(CN1CCCC1Cn1cccn1)NCCOc1cccc(F)c1 (stereo not drawn) | -3.54 |
| CCOc1ccc(Cl)c(C(=O)NC)n1 | -4.63 |
| CC(NS(C)(=O)=O)C(=O)N1CCCN(Cc2cscn2)CC1 (stereo not drawn) | -5.95 |
| CC(C)C(=O)NCCNC(=O)CCOc1cccc(F)c1 | -2.98 |
| COC(=O)C(c1cc(F)ccc1F)N(C)C(=O)c1cnccn1 (stereo not drawn) | 6.43 |
| CCCc1n[nH]c(C2CN(C(=O)Cn3ccccc3=O)CCO2)n1 (stereo not drawn) | -1.33 |
| CCc1nc2n(n1)CC(NCc1nc(-c3cccnc3)no1)CC2 (stereo not drawn) | -8.66 |
| Cc1nn(C)c(C)c1C1CCCN1C(=O)CCCn1cccn1 (stereo not drawn) | -0.685 |

| SMILES | cytotoxicity at 10 µM [%] |
| --- | --- |
| CNS(=O)(=O)c1ccc(C(=O)N2CCCC2c2cnn(C)c2)o1 (stereo not drawn) | -8.28 |
| CCc1ccc(O)c(C(=O)NC2CCN(Cc3ccncc3)CC2)c1 | 5.52 |
| COCCCNC(=O)NCc1ccc(C)cc1 | 3.37 |
| CCOc1cccc(CNC(=O)NCC(O)c2cccc(F)c2)c1 (stereo not drawn) | -2.92 |
| Cc1noc([C@@H](C)NCc2cccc(Cl)c2)c1C(=O)O | -0.802 |
| CCC(CN1CCCCC1)NC(=O)C1(c2ccc(F)cc2)CC1 (stereo not drawn) | 1.69 |
| COc1ccc(C(C)(C)C)cc1CN1CCn2c(CO)nnc2C1 | 10.4 |
| CC(C)CN1CCN(S(=O)(=O)c2cn(C)cn2)Cc2cccnc21 | -144 |
| Cc1cccc(CN2CCOC3(COCCN(CCN(C)C)C3)C2)n1 (stereo not drawn) | -113 |
| Cn1cc(CN2CC(C(=O)Nc3ccccc3)C3(CCOCC3)C2)cn1 (stereo not drawn) | -1.96 |
| CNC(=O)c1cc2c(nc1NCC(C)C)CCN(C)CC2 | -153 |
| CN(Cc1ccccn1)C(=O)c1nn(C)c2c1CCN(CC1CC1)C2 | -1.68 |
| Cc1cc(CN2CC[C@H]3C[C@H](C(=O)Nc4cccnc4C)O[C@@H]3C2)no1 | -67 |
| Cn1nc(C(=O)N2CCOCC2)c2c1CN(CC1CC1)C2 | -90.1 |
| O=C1COC2(CCN(Cc3cccnc3)CC2)CN1c1ccccc1 | -113 |
| c1ccc(CN2CCn3c(Cn4cncn4)cnc3C2)nc1 | -70.7 |
| Cc1ccc2c(n1)N(CCN(C)C)CCN(C(=O)c1ccoc1)C2 | -74.4 |
| Cc1nc(COC[C@@H]2CCC[C@@]23CNCCO3)cs1 | 3.29 |
| O=C1NC2(CCN(Cc3nccs3)CC2)CC1c1ccncc1 (stereo not drawn) | -1.31 |
| CCSc1ncc(CN2C[C@@H]3CC[C@H]2CN(C2CCOCC2)C3)cn1 | -6.38 |
| COc1ccc(Cl)cc1S(=O)(=O)N1C[C@H]2CC[C@@H](C1)N(C)C2=O | 3.98 |
